Laboratory results from PubChem BioAssay AID623961 (The Scripps Research Institute Molecular Screening Center, 2012).
The source made the active and inactive calls.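 The calls were made as follows: active = mean cell viability below 80%; inactive = the rest.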

System: Huh-7.5 Rluc-replicon viability, CellTiter-Glo ATP, 72 h
Experiment: Huh-7.5 replicon viability loss – cell-based, luminescence, cytotoxicity control for HCV NS3 helicase inhibitor project, late-stage follow-up (AID 623961)
Details: at 10 µM; stronger effect = lower value
How it was run: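 System: Huh-7.5 human hepatoma cells harboring HCV Renilla luciferase replicon / Compound dosing: 10 µM single concentration, 0.5% DMSO / Schedule: cell attachment 4-5 h, compound exposure 72 h at 37 °C, 5% CO2 / Technique: ATP luminescence after 30 min lysis at 23 °C / Read-out: mean % viability / Buffer or medium: fresh growth medium at readout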

Structure (SMILES) | viability
COc1ccc(C(=O)Nc2ccc(-c3nc4ccc(-c5nc6ccc(C)c(S(=O)(=O)O)c6s5)cc4s3)cc2)cc1 | 85% (inactive)
Cc1ccc2nc(-c3ccc4nc(-c5ccc(NC(=O)c6cc(F)cc(C(F)(F)F)c6)cc5)sc4c3)sc2c1S(=O)(=O)O | 113% (inactive)
Cc1ccc2nc(-c3ccc4nc(-c5ccc(NC(=O)c6cc(F)ccc6C(F)(F)F)cc5)sc4c3)sc2c1S(=O)(=O)O | 118% (inactive)
Cc1ccc2nc(-c3ccc4nc(-c5ccc(NC(=O)c6ccc(CNC(=O)OCC7c8ccccc8-c8ccccc87)cc6)cc5)sc4c3)sc2c1S(=O)(=O)O | 102% (inactive)
Cc1cc(C(O)(c2ccc(Nc3ccccc3)cc2)c2ccc(Nc3ccc(S(=O)(=O)O)cc3)cc2)ccc1N (stereo unspecified) | 73%
COC(=O)c1ccc(C(=O)Nc2ccc(-c3nc4ccc(-c5nc6ccc(C)c(S(=O)(=O)O)c6s5)cc4s3)cc2)cc1 | 101% (inactive)
